Results from different studies.
Each line is one published result; the experiments were not run side by side.
Matrix: plasma
Route: intravenous

Compound	host	dose	setting	Vd
C[C@]1(O)CCCN(c2nc(Nc3ccc(S(=O)(=O)N[C@H]4CC[C@H](CN5CCN(c6ccc(C7CCC(=O)NC7=O)c(F)c6)CC5)CC4)cc3F)ncc2C(F)(F)F)C1 (stereo partly shown)	rat	2 mg/kg		3 L/kg
NCCOCC(=O)N1CCC[C@H](C(=O)NCc2nc(-c3ccc(C(F)(F)F)cc3)cs2)C1	male Sprague-Dawley rat	1 mg/kg		3.2 L/kg
COc1ccc(-c2coc3cc(O)cc(O)c3c2=O)cc1	rat	2 mg/kg		0.81 L/kg
C[C@]1(O)CCCN(c2nc(Nc3ccc(S(=O)(=O)N[C@@H]4CCN(CC5CCN(c6ccc(C7CCC(=O)NC7=O)cc6F)CC5)C[C@H]4F)cc3F)ncc2C(F)(F)F)C1 (stereo partly shown)	rat	2 mg/kg		5 L/kg
CC(C)(N)COCC(=O)N1CCC[C@H](C(=O)NCc2nc(-c3ccc(C(F)(F)F)cc3)cs2)C1	male Sprague-Dawley rat	1 mg/kg		4.3 L/kg
C[C@H]1CN(c2ccc(C3CCC(=O)NC3=O)cc2F)CCN1CC12CCC(NS(=O)(=O)c3ccc(Nc4ncc(C(F)(F)F)c(N5CCC[C@](C)(O)C5)n4)c(F)c3)(CC1)CO2 (stereo partly shown)	rat	2 mg/kg		4 L/kg
Cc1nc(Nc2ncc(C(=O)Nc3c(C)cccc3Cl)s2)cc(N2CC[C@@H](N)C2)n1	male Sprague-Dawley rat	1 mg/kg		32.8 L/kg
Cn1c(=O)c2[nH]cnc2n(C)c1=O	male Sprague-Dawley rat	22.5 mg/kg		1.52 L/kg
Cc1nc(Nc2ncc(C(=O)Nc3c(C)cccc3Cl)s2)cc(N2CC[C@H](O)C2)n1	male Sprague-Dawley rat	1 mg/kg		0.9 L/kg
C=CCn1c(=O)c2cnc(Nc3ccc(N4CCN(C)CC4)cc3)nc2n1-c1ccc2c(n1)[C@@](O)(CC)CC2	rat	3 mg/kg		2.8 L/kg
[2H]c1cc(C)c(NC(=O)c2cnc(Nc3cc(N4CC[C@H](O)C4)nc(C)n3)s2)c(Cl)c1	male Sprague-Dawley rat	1 mg/kg		1.1 L/kg
CC(=O)c1c(C)c2cnc(Nc3ccc(N4CCNCC4)cn3)nc2n(C2CCCC2)c1=O	male Sprague-Dawley rat	5 mg/kg		3.3 L/kg
[2H]c1cc(C)c(NC(=O)c2cnc(Nc3cc(N4CCC(O)CC4)nc(C)n3)s2)c(Cl)c1	male Sprague-Dawley rat	1 mg/kg		4.8 L/kg
COCC(=O)N1CCC[C@H](C(=O)NCc2nc(-c3ccc(C#N)cc3)cs2)C1	male Sprague-Dawley rat	1 mg/kg		0.18 L/kg
C[C@]1(O)CCCN(c2nc(Nc3ccc(S(=O)(=O)N[C@H]4CC[C@H](CN5CCN(c6ccc(C7CCC(=O)NC7=O)cc6F)CC5)CC4)cc3F)ncc2C(F)(F)F)C1 (stereo partly shown)	rat	2 mg/kg		4 L/kg
Cc1nc(Nc2ncc(C(=O)Nc3c(C)cccc3Cl)s2)cc(N2CCN(CCO)CC2)n1	male Sprague-Dawley rat	1 mg/kg	single dose	2.4 L/kg
